This excerpt belongs to a sample that is enriched for hits.
H69AR growth 86K – proliferation blockers of H69AR lung cancer cells, primary screen, cell-based, human, 86K library | H69AR lung tumor viability, ATP luminescence, 72 h; hits give low values | viability, % at 10 µM | 85,000 compounds, 6% hits | AID 598, 2007;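 active means viability at or below 40%; inactive means viability above 40%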;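 further: multidrug resistant small cell line overexpressing MRP-1 efflux transporter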
HCT116 bCat-KO – primary screen for growth suppressors in beta-catenin knockout HCT116 cells (colon tumor, human); HCT116 beta-catenin knockout viability, CellTiter-Glo, 60 h; hits give low values; 140,000 compounds, 1.5% hits; viability, % at 10 µM;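 active means viability at or under a set limit, the compound median less 4 SD, cut at about 6% in these data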
Lung fibro prol – antiproliferative effect on LL 47 fibroblasts – human, LL 47 cells, CellTiter-Glo luminescence, primary screen | 85,000 compounds, 1.1% hits | LL 47 human lung fibroblast viability, ATP luminescence; hits give low values | viability, % at 10 µM;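 active means viability at or below 50% in the single dose screen; inactive means viability above 50%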;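 further: compound exposure lasted 72 h before the ATP readout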
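Material: human LL 47 lung fibroblast cells; quantity: 1,150 cells/well; medium: IMEM plus 15% FBS; doses: 0.1% DMSO in all compound wells; timing: overnight attachment after seeding, then 72 h compound exposure at 37 °C; detection: CellTiter-Glo luminescence; measure: % viability of median cell-only signal; controls: cell-only wells, no compound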
HUVEC inhibit – inhibitors of HUVEC proliferation, primary screen, cell-based, 384-well. CellTiter-Glo luminescence, 72 h; hits give low values. 86,000 compounds, 1.1% hits. viability, % at 10 µM (by protocol);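 active means viability at or below 30%; inactive means viability above 30%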
PTEN del growth – growth suppression of PTEN-null HCT116, primary screen, cell-based, CellTiter-Glo; viability, % at 10 µM; HCT116 PTEN-null viability, 60 h; hits give low values; 140,000 compounds, 1.2% hits;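 active means viability at or below a set limit, 4 SD under the median of all tested compounds, cut at about 3.7% in these data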;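 further: PTEN knockout HCT116 line with beta catenin targeted HCT116 as companion control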
Of the large screens only hits and unclear results are named; the others gave an inactive call.

C#CCn1c(=NC(=O)c2ccc(Cl)s2)sc2cccc(OC)c21	H69AR growth 86K 1.5, HCT116 bCat-KO 4.4
CCCC1(C(=O)O)NC(c2ccc(OC)cc2O)C2C(=O)N(c3ccc(OC)cc3)C(=O)C21 (stereo not given)	none
CCOc1ccc(Cl)cc1CSc1ncn[nH]1	none (no result: H69AR growth 86K, Lung fibro prol, HUVEC inhibit)
Cc1ccc(-n2nnnc2SCC(=O)Nc2ccc3c(c2)COC3=O)cc1C	Lung fibro prol 27
Cc1nn2c(N3CCN(C(=O)c4ccco4)CC3)cc(C(C)(C)C)nc2c1-c1ccc(Cl)cc1	none (no result: H69AR growth 86K, Lung fibro prol, HUVEC inhibit)
CCCCCSc1nc(N2CCOCC2)c2c(c1C#N)CC(C)(C)OC2	H69AR growth 86K 33.0
CC1CCCCC1NC(=O)c1ccc2c(c1)[nH]c(=O)n2C1CCCC1 (stereo not given)	H69AR growth 86K 21
COc1cc(NC(=S)Nc2cccnc2)cc(OC)c1	none (no result: H69AR growth 86K, Lung fibro prol, HUVEC inhibit)
COc1cccc(C(C)NC(=O)Nc2cccc(C(F)(F)F)c2)c1 (stereo not given)	none (no result: H69AR growth 86K, Lung fibro prol, HUVEC inhibit)
COc1cc(C(=O)Nc2cccc(-c3nc4cc(C)ccc4o3)c2C)cc(OC)c1OC	none
CCn1cc(C(=O)N[C@H](C)c2ccccc2)c(=O)c2cc(F)c(N3CCN(C)CC3)cc21	H69AR growth 86K 9.7
Cc1cccc(C)c1NCc1nnc(SCC(=O)Nc2nc(-c3ccccc3)cs2)n1-c1ccccc1	none (no result: H69AR growth 86K, Lung fibro prol, HUVEC inhibit)
CCOc1nc(-c2ccccc2)ccc1-c1noc(-c2ccc(OC)c(OC)c2)n1	H69AR growth 86K 32 (no result: HCT116 bCat-KO, PTEN del growth)
CC(C)=CC1C=C(C)C(C)C2C(=O)NNC(=O)C12 (stereo not given)	none
CCOC(=O)CS(=O)(=O)c1nc(-c2ccccc2)cc(C(F)(F)F)n1	H69AR growth 86K 1.6, Lung fibro prol 3.8, HUVEC inhibit 12.2
COc1ccc2c(c1)O[C@H](c1ccc3c(c1)OCO3)[C@@H](OC(=O)N[C@H](C)C1CCCCC1)C2=O	PTEN del growth 1.2 (no result: H69AR growth 86K, Lung fibro prol, HUVEC inhibit)
O=C(NN1CCOCC1)c1cc(-c2cccs2)nc2ccccc12	none (no result: H69AR growth 86K, Lung fibro prol, HUVEC inhibit)
O=C(NCC1OCCc2ccccc21)c1ccc(NC(=O)c2ccc(Cl)cc2Cl)cc1 (stereo not given)	HCT116 bCat-KO 4.9, PTEN del growth 1.9 (no result: H69AR growth 86K, Lung fibro prol, HUVEC inhibit)
COc1ccc(OC)c(/C(O)=C/C(=O)C(=O)Nc2cc(C)cc(C)c2)c1	H69AR growth 86K 17
N#Cc1ccc2ccn(CC(=O)NCc3ccccc3)c2c1	H69AR growth 86K 36
O=C(c1ccc(COc2ccccc2Cl)o1)N1N=C(C(F)F)CC1(O)C(F)F (stereo not given)	none (no result: H69AR growth 86K, Lung fibro prol, HUVEC inhibit)
Cc1ccc(OC(=O)Cn2c(C(F)(F)F)nc3ccccc32)cc1	none (no result: H69AR growth 86K, Lung fibro prol, HUVEC inhibit)
Cc1ccc(C2CC(C(F)(F)F)n3ncc(C(N)=O)c3N2)cc1 (stereo not given)	none
O=C(CN1CCN(S(=O)(=O)c2ccc(F)cc2)CC1)Nc1ccc2c(c1)OCCO2	none
CCn1c(SCC(=O)Nc2nc(-c3ccc(C)cc3)cs2)nnc1-c1ccccc1	none
O=C1/C(=C/c2cccnc2)Oc2cc(OS(=O)(=O)c3ccc(Cl)cc3)ccc21	none
COc1ccc(C(c2nnnn2C2CCCC2)N2CCC(C)CC2)c(OC)c1 (stereo not given)	none
CCOc1ccccc1NC(=O)C(=O)/C=C(\O)c1cc(OC)ccc1OC	H69AR growth 86K 8.4
CCN(Cc1ccccc1)C(=O)Cn1c(=O)n(CC(=O)NCc2ccco2)c(=O)c2sccc21	none
O=C(CN1CCN(S(=O)(=O)c2ccc(F)cc2)CC1)Nc1ccc2c(c1)OCO2	Lung fibro prol 48
CCCCN1C(=O)C(NC(C)=O)c2cc(Br)ccc21 (stereo not given)	H69AR growth 86K 24.5
CS(=O)(=O)c1ccc2nc(NC(=O)Cc3ccccc3)sc2c1	none (no result: HCT116 bCat-KO, PTEN del growth)
Cc1ccc(O)c(NC(=O)CCC2CCCCC2)c1	H69AR growth 86K 27
CC1CC(C(F)F)n2nc(C(=O)Nc3sc4c(c3C#N)CCC(C(C)(C)C)C4)nc2N1 (stereo not given)	H69AR growth 86K 18, HUVEC inhibit 21
Cc1sc2nc(CN3CCOCC3)nc(NCCc3ccccc3)c2c1C	H69AR growth 86K 30
CCOC(=O)CNS(=O)(=O)c1cc(-c2n[nH]c(=O)c3ccccc23)ccc1C	none
O=C(Nc1cccc(S(=O)(=O)N2CCCCC2)c1)Nc1ccc(Cl)cc1Cl	HCT116 bCat-KO 1.5, PTEN del growth 1.4 (no result: H69AR growth 86K, Lung fibro prol, HUVEC inhibit)
Cn1c(N/N=C/c2c[nH]c3ccccc23)nc2ccccc21	HCT116 bCat-KO 1.5, PTEN del growth 0.9 (no result: H69AR growth 86K, Lung fibro prol, HUVEC inhibit)
Cc1ccc(NC(=O)c2cc(NC(=O)c3ccco3)ccc2N2CCCCC2)cc1	H69AR growth 86K 26, Lung fibro prol 48
CCOc1ccccc1NC(=O)c1cc(C(=O)c2cc(OC)ccc2O)coc1=N	none (no result: H69AR growth 86K, Lung fibro prol, HUVEC inhibit)
COc1cccc(C(=O)N/N=C(/CCC(=O)O)c2ccccc2)c1	none (no result: H69AR growth 86K, Lung fibro prol, HUVEC inhibit)
CCC(C(=O)Nc1ccccc1OC)n1c(C(=O)OC)cc2ccsc21 (stereo not given)	none
CC(C)NC(=O)c1ccccc1NC(=O)CN(c1ccc2c(c1)OCO2)S(C)(=O)=O	none (no result: H69AR growth 86K)
CCOC(=O)CS(=O)(=O)c1nc(-c2ccc(F)cc2)cc(C(F)(F)F)n1	H69AR growth 86K 4.4, Lung fibro prol 2.9, HUVEC inhibit 23.5
CCCCc1oc2ccccc2c1C(=O)c1cc(I)c(OCCN(CC)CC)c(I)c1	H69AR growth 86K 2.1, HUVEC inhibit 16.9
CCc1ccc2c(CN(CC)Cc3nc4ccccc4c(=O)[nH]3)cc(=O)oc2c1	H69AR growth 86K 36
CN(C)c1ccc(O)c2c1CC1CC3[C@@H](N(C)C)C(=O)C(C(N)=O)=C(O)[C@]3(O)C(=O)C1=C2O (stereo not given in full)	H69AR growth 86K 35
CNC(=O)c1cc2c(=O)n3cccc(C)c3nc2n1C	none (no result: HCT116 bCat-KO, PTEN del growth)
O=C(Nc1c(C(=O)Nc2cccc(F)c2)oc2ccccc12)c1ccc2c(c1)OCO2	H69AR growth 86K 24.4
COc1ccccc1-c1nnc(SCC(=O)Nc2nc(-c3ccccc3)cs2)n1C	none
CC1=Nc2ncnn2C(c2ccccc2)/C1=N\O (stereo not given)	none
CC(C)(C)c1ccc(S(=O)(=O)N2CC(=O)Nc3ccccc32)cc1	none
COc1ccccc1NCc1nnc(SCC(=O)N/N=C/c2ccco2)n1-c1ccc(Cl)cc1Cl	none (no result: H69AR growth 86K, Lung fibro prol, HUVEC inhibit)
O=[N+]([O-])c1ccc(-n2nnnc2-c2ccccc2)c([N+](=O)[O-])c1	HCT116 bCat-KO 0.6, PTEN del growth 0.6 (no result: H69AR growth 86K, Lung fibro prol, HUVEC inhibit)
CC(C)(C)c1ccc(C(=O)NCC(=O)OCC(=O)Nc2ccc3c(c2)OCCO3)cc1	none (no result: H69AR growth 86K, Lung fibro prol, HUVEC inhibit)
CN1c2ccccc2C(C)(C)C12CC(c1ccc(Cl)c(S(=O)(=O)N3CCCC3)c1)=NO2 (stereo not given)	none (no result: H69AR growth 86K, Lung fibro prol, HUVEC inhibit)
Cc1sc2nc(CN3CCOCC3)nc(NS(=O)(=O)c3ccccc3)c2c1C	none
COc1cccc(CNC(=O)CCS(=O)(=O)c2cccs2)c1	none
CC1(C)CC(=O)C(N=Nc2cc(Cl)c(Cl)c(Cl)c2)=C(O)C1	none (no result: H69AR growth 86K, Lung fibro prol, HUVEC inhibit)
CCOc1ccc2nc(NC(=O)CSc3nc4cccnc4n3C)sc2c1	H69AR growth 86K 26
COc1cccc(C(=O)/C=C/Nc2cc(C)ccc2O)c1	H69AR growth 86K 8.9
COc1ccccc1S(=O)(=O)Cc1ccc(C(=O)N2CCN(c3cccc(Cl)c3)CC2)o1	H69AR growth 86K 9.4
CC(C)N=c1scc(-c2ccco2)n1/N=C/c1ccc(O)c(O)c1	H69AR growth 86K 31, Lung fibro prol 48
c1cncc(-c2nc(Oc3ccc(-c4nnco4)cc3)c3c4c(sc3n2)CCCC4)c1	none (no result: HCT116 bCat-KO, PTEN del growth)
CCN(CC)CC(=O)Nc1ccc2c(c1)Nc1ccccc1CC2	H69AR growth 86K 4.0
CC(C)NC(=O)c1ccc2c(c1)S(=O)(=O)c1ccccc1C2=O	none
NS(=O)(=O)c1ccc(N2N=C(c3ccc(Br)cc3)CC2c2ccc(F)cc2)cc1 (stereo not given)	HCT116 bCat-KO 0.7, PTEN del growth 1.2 (no result: H69AR growth 86K, Lung fibro prol, HUVEC inhibit)
CCOC(=O)Cc1cc(OC)c(OC)cc1Cc1cc(OC)c(OC)cc1CC(=O)OCC	none (no result: H69AR growth 86K, Lung fibro prol, HUVEC inhibit)
